Source: ChEMBL document CHEMBL4020842, “Discovery of N1-(4-((7-Cyclopentyl-6-(dimethylcarbamoyl)-7 H-pyrrolo[2,3- d]pyrimidin-2-yl)amino)phenyl)- N8-hydroxyoctanediamide as a Novel Inhibitor Targeting Cyclin-dependent Kinase 4/9 (CDK4/9) and Histone Deacetlyase1 (HDAC1) against Malignant Cancer” (J Med Chem, 2018)
Values after ≈ are worked out from the molar mass of the structure shown. Active and inactive are the calls of the source. The calls are words filed in the database; no cut-off is given here.

Assays:
HepG2 = test: Induction of apoptosis in human HepG2 cells assessed as late apoptotic cells at 1 uM after 48 hrs by annexin V-FITC/propidium iodide staining based flow cytometry (reference value: 0.64%); assay type: functional
Mus musculus = test: Toxicity in Balb/c mouse assessed as weight loss at 45 to 130 mg/kg, ip for 16 consecutive days; assay type: organism-based; settings: in vivo
T47D [1] = test: Cell cycle arrest in human T47D cells assessed as accumulation at G2 phase at 2.5 to 10 uM after 24 hrs by propidium iodide staining based flow cytometry; assay type: functional
Procedure, shortened: (§1)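 Cells were exposed for 24 h to a range of concentrations (625 nM, 2.5 and 10 µM), with DMSO vehicle as control. They were then stained with propidium iodide and analysed by flow cytometry to obtain the percentages of cells in G0/G1, S and G2 phases.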

A549 [2] = test: Induction of apoptosis in human A549 cells assessed as reduction in Bcl2 protein expression after 48 hrs by Western blot method; assay type: functional, cell-based
Procedure, shortened: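 Cells were treated with or without compound and control for 48 h, then lysed. Bcl-2 and cleaved caspase 3 were assessed by Western blot.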

NCI-H460 [3] = test: Cell cycle arrest in human NCI-H460 cells assessed as decrease in S-phase at 625 nM after 24 hrs by propidium iodide staining based flow cytometry; assay type: functional; procedure, shortened: as §1
4T1 [4] = test: Antitumor activity against mouse Fluc-labeled 4T1 cells implanted in Balb/c mouse assessed as tumor growth inhibition at 130 mg/kg, po administered daily via gavage for 18 days by bioluminescence assay relative to control; assay type: functional; settings: 4T1, po, 432 h, read-out: TGI
A549 [5] = test: Induction of apoptosis in human A549 cells assessed as late apoptotic cells at 1 uM after 48 hrs by annexin V-FITC/propidium iodide staining based flow cytometry (reference value: 0.88%); assay type: functional
A549 [6] = test: Inhibition of CDK4 protein expression in human A549 cells at 0.1 to 1 uM after 24 hrs by immunofluorescence assay; assay type: functional, cell-based
Procedure, shortened: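 Cells treated 24 h with test compound or vehicle. For the CDK4 read-out the compound was used at 100 nM, and for acetyl-histone H3 at 1 µM. CDK4 and acetyl-histone H3 were then detected by immunofluorescence staining and compared with vehicle-treated cells.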

T47D [7] = test: Downregulation of Cyclin-D1 protein expression in human T47D cells after 48 hrs by Western blot method; assay type: functional, cell-based
Procedure, shortened: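 Treated cells were lysed and CDK4 and cyclin D1 protein levels were assessed by Western blot.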

Aurora-C/INCENP = Aurora-C/INCENP (Homo sapiens, UniProt Q9NQS7+Q9UQB9); test: Inhibition of recombinant human N-terminal His6-tagged Aurora-C (35-end residues)/N-terminal GST-tagged INCENP (821-end residues) expressed in baculovirus infected sf21 cells using AKRRRLSSLRA substrate in presence of [gamma33P]ATP after 10 mins by scintillation counting method
Chain of Aurora-C/INCENP (Q9UQB9 whole entry): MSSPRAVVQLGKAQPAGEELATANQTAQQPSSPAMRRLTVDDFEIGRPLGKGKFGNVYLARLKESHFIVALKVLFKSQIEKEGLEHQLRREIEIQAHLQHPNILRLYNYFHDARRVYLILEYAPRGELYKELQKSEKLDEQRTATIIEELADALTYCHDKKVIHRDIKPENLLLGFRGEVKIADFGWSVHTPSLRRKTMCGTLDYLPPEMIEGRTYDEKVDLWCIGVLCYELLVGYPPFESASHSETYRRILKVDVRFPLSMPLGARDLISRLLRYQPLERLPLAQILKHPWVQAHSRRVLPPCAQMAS
Chain of Aurora-C/INCENP (Q9NQS7 whole entry): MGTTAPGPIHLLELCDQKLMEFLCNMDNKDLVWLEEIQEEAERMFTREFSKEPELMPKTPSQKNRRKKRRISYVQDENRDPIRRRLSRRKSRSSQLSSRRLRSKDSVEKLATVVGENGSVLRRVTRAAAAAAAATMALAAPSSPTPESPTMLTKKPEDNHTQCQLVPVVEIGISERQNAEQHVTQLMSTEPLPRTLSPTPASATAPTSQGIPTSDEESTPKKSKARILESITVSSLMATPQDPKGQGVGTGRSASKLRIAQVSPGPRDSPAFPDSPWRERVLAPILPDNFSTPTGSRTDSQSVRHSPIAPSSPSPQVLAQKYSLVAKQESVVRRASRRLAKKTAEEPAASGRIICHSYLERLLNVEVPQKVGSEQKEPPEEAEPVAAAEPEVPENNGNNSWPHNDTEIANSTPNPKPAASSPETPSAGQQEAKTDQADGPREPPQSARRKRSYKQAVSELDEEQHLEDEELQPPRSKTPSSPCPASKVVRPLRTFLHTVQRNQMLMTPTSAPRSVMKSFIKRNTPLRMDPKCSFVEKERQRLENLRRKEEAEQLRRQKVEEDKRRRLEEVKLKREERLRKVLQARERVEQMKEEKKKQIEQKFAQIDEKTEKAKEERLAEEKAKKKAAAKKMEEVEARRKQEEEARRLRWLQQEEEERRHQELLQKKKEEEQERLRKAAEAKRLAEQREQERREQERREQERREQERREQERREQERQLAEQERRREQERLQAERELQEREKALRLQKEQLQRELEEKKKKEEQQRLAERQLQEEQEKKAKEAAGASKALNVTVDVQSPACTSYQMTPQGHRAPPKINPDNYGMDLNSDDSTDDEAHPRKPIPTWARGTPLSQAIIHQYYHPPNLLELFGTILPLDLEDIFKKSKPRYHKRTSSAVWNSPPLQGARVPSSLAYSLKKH

[8] = Lipophilicity, log P of the compound by HPLC based shake flask method; assay type: physicochemical
LIM domain kinase 1 = LIM domain kinase 1 (Homo sapiens, UniProt P53667); test: Inhibition of recombinant human N-terminal His6-tagged LIMK1 (285 to 638 residues) expressed in baculovirus infected sf21 cells
Chain of LIM domain kinase 1 (P53667 whole entry, the tested form may be a part): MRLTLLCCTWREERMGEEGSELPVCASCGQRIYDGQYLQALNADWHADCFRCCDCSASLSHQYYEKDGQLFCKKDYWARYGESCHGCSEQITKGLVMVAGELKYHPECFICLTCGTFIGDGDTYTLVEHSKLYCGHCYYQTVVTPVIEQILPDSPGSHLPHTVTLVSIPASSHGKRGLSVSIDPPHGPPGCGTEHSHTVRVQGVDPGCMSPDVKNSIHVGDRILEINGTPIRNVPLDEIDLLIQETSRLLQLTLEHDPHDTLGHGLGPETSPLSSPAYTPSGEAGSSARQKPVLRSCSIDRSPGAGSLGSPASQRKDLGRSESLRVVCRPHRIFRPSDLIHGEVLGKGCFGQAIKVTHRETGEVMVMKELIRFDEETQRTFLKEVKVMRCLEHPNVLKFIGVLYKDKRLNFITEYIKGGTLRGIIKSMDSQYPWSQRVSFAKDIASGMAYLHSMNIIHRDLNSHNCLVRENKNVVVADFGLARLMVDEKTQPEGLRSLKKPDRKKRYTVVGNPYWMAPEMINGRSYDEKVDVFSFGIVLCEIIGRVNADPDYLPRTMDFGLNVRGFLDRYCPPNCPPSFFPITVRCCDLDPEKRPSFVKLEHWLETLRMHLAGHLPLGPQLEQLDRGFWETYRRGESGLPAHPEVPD

Hep 3B2 = test: Induction of apoptosis in human Hep3B cells assessed as necrotic cells at 1 uM after 48 hrs by annexin V-FITC/propidium iodide staining based flow cytometry (reference value: 4.97%); assay type: functional
4T1 [9] = test: Antitumor activity against mouse Fluc-labeled 4T1 cells implanted in Balb/c mouse assessed as tumor growth inhibition at 90 mg/kg, ip administered daily for 18 days measured after 8 to 25 days by bioluminescence assay relative to control; assay type: functional; settings: 4T1, ip, read-out: TGI
Procedure, shortened: (§2)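 Luciferase (Fluc) reporter introduced into 4T1 cells by lentiviral transduction. Cells implanted orthotopically into mammary fat pads of female BALB/c mice aged 6–8 weeks. Once tumours averaged 100 mm3, dosing was daily by IP injection. Bioluminescence imaging was done at days 8 and 25 to reflect viable tumour cell number. Tumour weight was recorded at study end.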

[10] = Half life in Sprague-Dawley rat at 20 mg/kg, iv administered as single dose by HPLC analysis; assay type: ADME, organism-based; settings: in vivo
NCI-H460 [11] = test: Induction of apoptosis in human NCI-H460 cells assessed as reduction in Bcl2 protein expression after 48 hrs by Western blot method; assay type: functional, cell-based
Procedure, shortened: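 Cells were treated with or without test agent, alongside a control, for 48h. They were then lysed and analysed by Western blot for Bcl-2 protein and cleaved caspase 3.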

4T1 [12] = test: Antitumor activity against mouse Fluc-labeled 4T1 cells implanted in Balb/c mouse assessed as reduction in tumor weight at 130 mg/kg, ip administered daily for 18 days measured after 8 to 25 days; assay type: functional, organism-based; procedure, shortened: as §2
4T1 [13] = test: Antitumor activity against mouse Fluc-labeled 4T1 cells implanted in Balb/c mouse assessed as tumor growth inhibition at 90 mg/kg, po administered daily via gavage for 18 days by bioluminescence assay relative to control; assay type: functional; settings: 4T1, po, 432 h, read-out: TGI
Procedure, shortened: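 Fluc-labelled 4T1 cells (lentiviral transduction) were implanted orthotopically into the mammary fat pads of female BALB/c mice aged 6–8 weeks. Treatment started once tumours averaged 100 mm3, given daily by oral gavage. Tumour burden was followed by bioluminescence imaging of Fluc reporter expression.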

[14] = Aqueous solubility in pH 7.4 PBS buffer at 1 mg sonicated for 24 hrs and incubated under unstirred condition for 24 hrs by HPLC method; assay type: physicochemical
CDK4/CDK9 (Homo sapiens) = CDK4/CDK9 (Homo sapiens) (UniProt P11802+P50750); test: Inhibition of CDK4/CDK9 in human HepG2 cells assessed as reduction in Rb phosphorylation at Ser807/811 residues at 1 uM after 48 hrs by Western blot method; assay type: cell-based
Chain of CDK4/CDK9 (Homo sapiens) (P11802 whole entry, looked up): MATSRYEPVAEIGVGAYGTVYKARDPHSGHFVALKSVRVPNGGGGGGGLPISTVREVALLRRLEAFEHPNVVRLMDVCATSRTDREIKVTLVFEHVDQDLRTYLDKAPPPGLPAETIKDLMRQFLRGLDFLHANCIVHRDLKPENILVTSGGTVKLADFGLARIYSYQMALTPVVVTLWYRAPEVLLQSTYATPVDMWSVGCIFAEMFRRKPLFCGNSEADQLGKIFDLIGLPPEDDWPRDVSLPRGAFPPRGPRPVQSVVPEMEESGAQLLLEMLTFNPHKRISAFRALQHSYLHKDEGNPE
Chain of CDK4/CDK9 (Homo sapiens) (P50750 whole entry, looked up): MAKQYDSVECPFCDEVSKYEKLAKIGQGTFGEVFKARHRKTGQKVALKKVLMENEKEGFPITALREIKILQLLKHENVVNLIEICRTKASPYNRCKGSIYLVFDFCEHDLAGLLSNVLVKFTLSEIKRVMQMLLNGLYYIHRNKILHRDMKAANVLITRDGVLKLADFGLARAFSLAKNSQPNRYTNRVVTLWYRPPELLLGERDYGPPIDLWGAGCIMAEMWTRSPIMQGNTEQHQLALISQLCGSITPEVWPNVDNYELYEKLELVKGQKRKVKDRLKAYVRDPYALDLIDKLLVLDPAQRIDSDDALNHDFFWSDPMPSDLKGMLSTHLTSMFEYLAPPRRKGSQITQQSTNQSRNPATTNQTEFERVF

[15] = AUC (0 to infinity) in Sprague-Dawley rat at 20 mg/kg, po administered as single dose by HPLC analysis; assay type: ADME, organism-based; design: dose 20 mg/kg, time infinity, route oral; settings: in vivo
Histone deacetylase 1 [16] = target: T1, Histone deacetylase 1 (Homo sapiens, UniProt Q13547); test: Inhibition of HDAC1 in human MDA-MB-231 cells assessed as increase in p53 phosphorylation at Ser15 residue at 1 to 5 uM after 48 hrs by Western blot method; assay type: cell-based
T1 sequence (Q13547 whole entry): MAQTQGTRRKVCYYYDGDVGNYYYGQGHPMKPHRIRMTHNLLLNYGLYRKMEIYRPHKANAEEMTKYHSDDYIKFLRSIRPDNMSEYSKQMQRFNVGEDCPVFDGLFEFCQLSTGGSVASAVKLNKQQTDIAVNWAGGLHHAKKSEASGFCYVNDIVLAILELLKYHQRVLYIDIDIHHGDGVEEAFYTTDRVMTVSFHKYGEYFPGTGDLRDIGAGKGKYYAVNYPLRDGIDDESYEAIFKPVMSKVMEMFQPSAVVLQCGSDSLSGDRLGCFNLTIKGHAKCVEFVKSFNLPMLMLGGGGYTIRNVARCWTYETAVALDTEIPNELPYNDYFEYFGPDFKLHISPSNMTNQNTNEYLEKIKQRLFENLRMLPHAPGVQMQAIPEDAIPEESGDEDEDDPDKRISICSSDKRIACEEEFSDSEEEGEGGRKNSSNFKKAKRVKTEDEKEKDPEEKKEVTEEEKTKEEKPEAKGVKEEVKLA

A549 [17] = test: Induction of apoptosis in human A549 cells assessed as necrotic cells at 1 uM after 48 hrs by annexin V-FITC/propidium iodide staining based flow cytometry (reference value: […]%); assay type: functional
T47D [18] = test: Induction of apoptosis in human T47D cells assessed as late apoptotic cells at 5 uM after 48 hrs by annexin V-FITC/propidium iodide staining based flow cytometry (reference value: 6.16%); assay type: functional
MDA-MB-231 = test: Induction of apoptosis in human MDA-MB-231 cells assessed as late apoptotic cells at 5 uM after 48 hrs by annexin V-FITC/propidium iodide staining based flow cytometry (reference value: 1.53%); assay type: functional
NCI-H460 [19] = test: Cytotoxicity against human NCI-H460 cells assessed as reduction in cell viability after 72 hrs by CCK8 assay; assay type: functional, cell-based; settings: NCI-H460, 72 h
Histone deacetylase 1 [20] = target: T1, Histone deacetylase 1; test: Inhibition of HDAC1 in human T47D cells assessed as increase in acetylated-histone H3 level at 1 to 5 uM after 48 hrs by Western blot method; assay type: cell-based
NCI-H460 [21] = test: Induction of apoptosis in human NCI-H460 cells assessed as necrotic cells at 5 uM after 48 hrs by annexin V-FITC/propidium iodide staining based flow cytometry (reference value: 1.34%); assay type: functional

## CN(C)C(=O)c1cc2cnc(Nc3ccc(NC(=O)CCCCCCC(=O)NO)cc3)nc2n1C1CCCC1
HepG2
  Activity: 6.07%
Mus musculus
  Activity: Non-Toxic
T47D [1]
  Activity: Active
A549 [2]
  Activity: Active
NCI-H460 [3]
  Activity: Active
4T1 [4]
  inhibition in vivo at 130 mg/kg: 79.3%
A549 [5]
  Activity: 1.93%
A549 [6]
  inhibition: Active
T47D [7]
  Activity: Dose-dependent effect
Aurora-C/INCENP
  IC50: 22 nM
[8]
  logP: 2.62
LIM domain kinase 1
  IC50: 44 nM
Hep 3B2
  Activity: 3.3%
4T1 [9]
  inhibition in vivo at 90 mg/kg: 78.4%
[10]
  half-life: 10.8 h
NCI-H460 [11]
  Activity: Active
4T1 [12]
  Activity: Active
4T1 [13]
  inhibition in vivo at 90 mg/kg: 70.3%
[14]
  solubility at 24 h: 0.35 µg/mL (≈ 0.653 µM)
CDK4/CDK9 (Homo sapiens)
  inhibition: Active
[15]
  AUC(0-inf): 1130 ng·h/mL
Histone deacetylase 1 [16]
  inhibition: Active
A549 [17]
  Activity: 6.67%
T47D [18]
  Activity: 8.44%
MDA-MB-231
  Activity: 5.76%
NCI-H460 [19]
  IC50: 3780 nM
Histone deacetylase 1 [20]
  inhibition: Active
NCI-H460 [21]
  Activity: 3.88%
